Marks after values point to notes of the source that are not given here. Where no end group is shown, it is not given here.
Key:
[1] = Metabolic stability in mouse brain homogenate; assay type: in vitro ADME
Summary of the method: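 Test compound (100 μM stock in methanol) added to 1 μM final in plasma or brain homogenate (1:3 brain:PBS, w/v) and incubated at room temperature. Sampled at 15 and 30 min and 1, 2 and 4 h; time-zero samples pre-quenched with methanol. Proteins were methanol-precipitated; supernatant evaporated, reconstituted in 0.1% formic acid and analysed by LC/MS/MS. Duplicates per time point; results expressed as % of time 0.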

[2] = Radiolabel distribution study of 3H-P8 after IV or IN delivery; assay type: in vivo; settings: rat
Summary of the method: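 Adult male SD rats (n = 6/route) were anaesthetised with ketamine/xylazine/acepromazine. They received 0.5 mg test compound plus 60 μCi tritiated label in 60 μL over 18 min, either by IV infusion or by IN drops to alternating nares every 2 min while supine. Blood was drawn 10 and 20 min after dosing ended. At 30 min: cardiac puncture, saline perfusion, then tissue scintillation counting. Concentrations were derived from DPM, tissue weight and specific activity; values beyond 2 SD were excluded as outliers.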

[3] = PK study in plasma and CSF after single IV, SC or IN dose; assay type: in vivo, rat
Summary of the method: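 Cannulated rats (jugular vein, intracisternal; n = 6/route) received a single dose in PBS: IV or SC ~11 mg/kg over 1 min, or IN ~5.5 mg/kg, 10 μL per nostril at 6-min intervals over 18 min. K2EDTA plasma was taken pre-dose to 165 min and CSF pre-dose to 150/180 min. LC/MS/MS (ESI+, 1007.55 > 876.35) with noncompartmental PK; CL = Dose/AUC. CSF ratio = dose-normalised CSF AUC relative to IV.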

Q: Which results are given for DEEEDEEL [P8, DEEEDEEL]?
A: remaining at 2 h, 1 μM [1]: 49.2%; improvement of brain targeting, IN compared to IV delivery [2]: approximately 4 fold; P8 concentration in plasma ([3]; IN 5.5 mg/kg single dose, 5 min, Rat 1): 137 ng/mL; P8 concentration in plasma ([3]; IN 5.5 mg/kg single dose, 5 min, Rat 2): 262 ng/mL; P8 concentration in plasma ([3]; IN 5.5 mg/kg single dose, 5 min, Rat 3): 191 ng/mL; P8 concentration in CSF ([3]; IN 5.5 mg/kg single dose, 10 min, Rat 2): 3.09 ng/mL; P8 concentration in CSF ([3]; IN 5.5 mg/kg single dose, 10 min, Rat 3): 32.8 ng/mL; P8 concentration in plasma ([3]; IN 5.5 mg/kg single dose, 15 min, Rat 1): 102 ng/mL; P8 concentration in plasma ([3]; IN 5.5 mg/kg single dose, 15 min, Rat 2): 234 ng/mL; P8 concentration in plasma ([3]; IN 5.5 mg/kg single dose, 15 min, Rat 3): 150 ng/mL; P8 concentration in plasma ([3]; IN 5.5 mg/kg single dose, 25 min, Rat 1): 60.8 ng/mL; P8 concentration in plasma ([3]; IN 5.5 mg/kg single dose, 25 min, Rat 2): 123^b ng/mL; P8 concentration in plasma ([3]; IN 5.5 mg/kg single dose, 25 min, Rat 3): 90.6 ng/mL; P8 concentration in CSF ([3]; IN 5.5 mg/kg single dose, 30 min, Rat 2): 1.03 ng/mL; P8 concentration in CSF ([3]; IN 5.5 mg/kg single dose, 30 min, Rat 3): 1.95 ng/mL; P8 concentration in plasma ([3]; IN 5.5 mg/kg single dose, 35 min, Rat 1): 53.7 ng/mL; P8 concentration in plasma ([3]; IN 5.5 mg/kg single dose, 35 min, Rat 2): 85.9 ng/mL; P8 concentration in plasma ([3]; IN 5.5 mg/kg single dose, 35 min, Rat 3): 66.0 ng/mL; P8 concentration in plasma ([3]; IN 5.5 mg/kg single dose, 50 min, Rat 1): 66.1 ng/mL; P8 concentration in plasma ([3]; IN 5.5 mg/kg single dose, 50 min, Rat 2): 67.7 ng/mL; P8 concentration in plasma ([3]; IN 5.5 mg/kg single dose, 50 min, Rat 3): 45.1 ng/mL; P8 concentration in CSF ([3]; IN 5.5 mg/kg single dose, 60 min, Rat 1): 1.18 ng/mL; P8 concentration in CSF ([3]; IN 5.5 mg/kg single dose, 60 min, Rat 2): 0.632 ng/mL; P8 concentration in CSF ([3]; IN 5.5 mg/kg single dose, 60 min, Rat 3): 1.28 ng/mL; P8 concentration in plasma ([3]; IN 5.5 mg/kg single dose, 70 min, Rat 1): 37.6 ng/mL; P8 concentration in plasma ([3]; IN 5.5 mg/kg single dose, 70 min, Rat 2): 55.3 ng/mL; P8 concentration in plasma ([3]; IN 5.5 mg/kg single dose, 70 min, Rat 3): 32.1 ng/mL; P8 concentration in plasma ([3]; IN 5.5 mg/kg single dose, 90 min, Rat 1): 32.2 ng/mL; P8 concentration in plasma ([3]; IN 5.5 mg/kg single dose, 90 min, Rat 2): 42.8 ng/mL; P8 concentration in plasma ([3]; IN 5.5 mg/kg single dose, 90 min, Rat 3): 20.7 ng/mL; P8 concentration in CSF ([3]; IN 5.5 mg/kg single dose, 100 min, Rat 1): 0.537 ng/mL; P8 concentration in CSF ([3]; IN 5.5 mg/kg single dose, 100 min, Rat 2): 2.39 ng/mL; P8 concentration in CSF ([3]; IN 5.5 mg/kg single dose, 100 min, Rat 3): 0.532 ng/mL; P8 concentration in plasma ([3]; IN 5.5 mg/kg single dose, 110 min, Rat 1): 26.0 ng/mL; P8 concentration in plasma ([3]; IN 5.5 mg/kg single dose, 110 min, Rat 2): 27.0 ng/mL; P8 concentration in plasma ([3]; IN 5.5 mg/kg single dose, 110 min, Rat 3): 13.9 ng/mL; P8 concentration in plasma ([3]; IN 5.5 mg/kg single dose, 130 min, Rat 1): 33.2 ng/mL; P8 concentration in plasma ([3]; IN 5.5 mg/kg single dose, 130 min, Rat 2): 15.0 ng/mL; P8 concentration in plasma ([3]; IN 5.5 mg/kg single dose, 130 min, Rat 3): 14.3 ng/mL; P8 concentration in CSF ([3]; IN 5.5 mg/kg single dose, 150 min, Rat 1): 0.581 ng/mL; P8 concentration in CSF ([3]; IN 5.5 mg/kg single dose, 150 min, Rat 3): 1.16 ng/mL; P8 concentration in plasma ([3]; IN 5.5 mg/kg single dose, 165 min, Rat 1): 32.7 ng/mL; P8 concentration in plasma ([3]; IN 5.5 mg/kg single dose, 165 min, Rat 2): 14.9 ng/mL; P8 concentration in plasma ([3]; IN 5.5 mg/kg single dose, 165 min, Rat 3): 17.1 ng/mL; P8 concentration in plasma ([3]; IV 11.0 mg/kg single dose, 5 min, Rat 1): 102,000 ng/mL; P8 concentration in plasma ([3]; IV 11.0 mg/kg single dose, 5 min, Rat 2): 45,300 ng/mL; P8 concentration in plasma ([3]; IV 11.0 mg/kg single dose, 5 min, Rat 3): 43,600 ng/mL; P8 concentration in CSF ([3]; IV 11.0 mg/kg single dose, 10 min, Rat 2): 50.1^c ng/mL; P8 concentration in CSF ([3]; IV 11.0 mg/kg single dose, 10 min, Rat 3): 85.7^c ng/mL; P8 concentration in plasma ([3]; IV 11.0 mg/kg single dose, 15 min, Rat 2): 12,600 ng/mL; P8 concentration in plasma ([3]; IV 11.0 mg/kg single dose, 15 min, Rat 3): 8,460 ng/mL; P8 concentration in plasma ([3]; IV 11.0 mg/kg single dose, 25 min, Rat 1): 4,250 ng/mL; P8 concentration in plasma ([3]; IV 11.0 mg/kg single dose, 25 min, Rat 2): 5,650 ng/mL; P8 concentration in plasma ([3]; IV 11.0 mg/kg single dose, 25 min, Rat 3): 3,230 ng/mL; P8 concentration in CSF ([3]; IV 11.0 mg/kg single dose, 30 min, Rat 1): 42.5 ng/mL; P8 concentration in CSF ([3]; IV 11.0 mg/kg single dose, 30 min, Rat 2): 48.2^c ng/mL; P8 concentration in CSF ([3]; IV 11.0 mg/kg single dose, 30 min, Rat 3): 39.3 ng/mL; P8 concentration in plasma ([3]; IV 11.0 mg/kg single dose, 35 min, Rat 1): 2,160 ng/mL; P8 concentration in plasma ([3]; IV 11.0 mg/kg single dose, 35 min, Rat 2): 2,710 ng/mL; P8 concentration in plasma ([3]; IV 11.0 mg/kg single dose, 35 min, Rat 3): 1,770 ng/mL; P8 concentration in plasma ([3]; IV 11.0 mg/kg single dose, 50 min, Rat 1): 878 ng/mL; P8 concentration in plasma ([3]; IV 11.0 mg/kg single dose, 50 min, Rat 2): 1,190 ng/mL; P8 concentration in plasma ([3]; IV 11.0 mg/kg single dose, 50 min, Rat 3): 713 ng/mL; P8 concentration in CSF ([3]; IV 11.0 mg/kg single dose, 60 min, Rat 1): 22.8 ng/mL; P8 concentration in CSF ([3]; IV 11.0 mg/kg single dose, 60 min, Rat 2): 17.8 ng/mL; P8 concentration in CSF ([3]; IV 11.0 mg/kg single dose, 60 min, Rat 3): 16.9 ng/mL; P8 concentration in plasma ([3]; IV 11.0 mg/kg single dose, 70 min, Rat 1): 392 ng/mL; P8 concentration in plasma ([3]; IV 11.0 mg/kg single dose, 70 min, Rat 2): 313 ng/mL; P8 concentration in plasma ([3]; IV 11.0 mg/kg single dose, 70 min, Rat 3): 199 ng/mL; P8 concentration in CSF ([3]; IV 11.0 mg/kg single dose, 100 min, Rat 1): 10.7 ng/mL; P8 concentration in CSF ([3]; IV 11.0 mg/kg single dose, 100 min, Rat 2): 8.69 ng/mL; P8 concentration in CSF ([3]; IV 11.0 mg/kg single dose, 100 min, Rat 3): 4.08 ng/mL; P8 concentration in plasma ([3]; IV 11.0 mg/kg single dose, 110 min, Rat 1): 93.1 ng/mL; P8 concentration in plasma ([3]; IV 11.0 mg/kg single dose, 110 min, Rat 2): 36.4 ng/mL

From article PMC6218153 (Journal of Alzheimer's Disease Reports, 2018)
